In ChEMBL document CHEMBL5653631, “A Potent and Selective ULK1 Inhibitor Suppresses Autophagy and Sensitizes Cancer Cells to Nutrient Stress” (iScience, 2018) one finds inhibition and fold change (FC) data, which are given here for three molecules.

In test [1] the target is Aurora kinase B (Homo sapiens) (UniProt Q96GD4). The test can be described thus: Inhibition of human recombinant AurB at 40 nM in presence of ATP by radiometric assay relative to control. Summed up:
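Part of a radiometric in vitro activity panel of 327 recombinant human kinases. Each kinase was tested in duplicate at one inhibitor concentration. Activity remaining was expressed as a percentage of the vehicle control, and percent inhibition was taken as 100 minus that value.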

In test [2] the target is Death-associated protein kinase 1 (Homo sapiens) (UniProt P53355). As to the kind of experiment: Inhibition of human recombinant DAPK1 at 40 nM related to control ULK1.
Sequence of Death-associated protein kinase 1 (Homo sapiens) (P53355 whole entry, looked up): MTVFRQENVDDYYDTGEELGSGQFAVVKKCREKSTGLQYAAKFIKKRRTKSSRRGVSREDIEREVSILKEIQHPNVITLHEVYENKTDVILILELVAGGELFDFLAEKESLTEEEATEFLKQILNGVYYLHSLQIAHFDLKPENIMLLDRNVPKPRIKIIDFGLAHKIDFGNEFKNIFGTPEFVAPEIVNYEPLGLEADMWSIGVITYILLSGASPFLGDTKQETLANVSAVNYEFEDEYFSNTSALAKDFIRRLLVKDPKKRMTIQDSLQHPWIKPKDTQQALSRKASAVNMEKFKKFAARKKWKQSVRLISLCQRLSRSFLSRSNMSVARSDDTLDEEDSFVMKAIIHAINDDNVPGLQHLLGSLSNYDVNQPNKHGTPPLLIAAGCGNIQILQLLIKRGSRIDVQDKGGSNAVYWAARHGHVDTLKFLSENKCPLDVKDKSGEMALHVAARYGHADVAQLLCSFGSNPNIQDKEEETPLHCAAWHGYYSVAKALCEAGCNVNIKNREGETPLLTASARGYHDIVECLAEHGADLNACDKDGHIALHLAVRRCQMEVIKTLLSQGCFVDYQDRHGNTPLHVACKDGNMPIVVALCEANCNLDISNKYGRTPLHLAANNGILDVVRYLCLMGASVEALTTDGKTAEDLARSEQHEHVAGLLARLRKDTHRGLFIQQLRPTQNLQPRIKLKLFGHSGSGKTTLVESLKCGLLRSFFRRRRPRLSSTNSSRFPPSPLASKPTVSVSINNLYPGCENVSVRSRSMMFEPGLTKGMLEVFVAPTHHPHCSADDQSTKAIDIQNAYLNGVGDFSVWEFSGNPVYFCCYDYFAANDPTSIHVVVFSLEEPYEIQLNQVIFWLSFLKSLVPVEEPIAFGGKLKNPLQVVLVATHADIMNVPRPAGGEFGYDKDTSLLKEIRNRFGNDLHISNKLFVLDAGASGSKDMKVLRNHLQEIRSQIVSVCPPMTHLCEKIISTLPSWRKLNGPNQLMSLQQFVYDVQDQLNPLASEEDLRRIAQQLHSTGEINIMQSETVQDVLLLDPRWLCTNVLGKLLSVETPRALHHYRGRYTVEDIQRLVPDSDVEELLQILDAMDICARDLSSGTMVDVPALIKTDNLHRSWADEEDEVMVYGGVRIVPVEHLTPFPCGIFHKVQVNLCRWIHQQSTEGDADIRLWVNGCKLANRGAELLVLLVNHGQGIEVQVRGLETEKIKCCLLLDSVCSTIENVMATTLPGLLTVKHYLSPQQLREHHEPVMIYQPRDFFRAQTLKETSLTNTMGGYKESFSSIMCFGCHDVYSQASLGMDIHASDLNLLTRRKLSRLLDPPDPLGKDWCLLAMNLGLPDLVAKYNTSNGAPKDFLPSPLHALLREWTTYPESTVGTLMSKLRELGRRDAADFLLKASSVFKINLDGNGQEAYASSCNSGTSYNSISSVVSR
Test [3] has as its target Protein kinase C alpha type (Homo sapiens) (UniProt P17252). As to the kind of experiment: Inhibition of human recombinant PKCa at 40 nM related to control ULK1.
Test [4] has as its target T1, Receptor-interacting serine/threonine-protein kinase 1 (Homo sapiens) (UniProt Q13546).
T1 sequence (whole entry): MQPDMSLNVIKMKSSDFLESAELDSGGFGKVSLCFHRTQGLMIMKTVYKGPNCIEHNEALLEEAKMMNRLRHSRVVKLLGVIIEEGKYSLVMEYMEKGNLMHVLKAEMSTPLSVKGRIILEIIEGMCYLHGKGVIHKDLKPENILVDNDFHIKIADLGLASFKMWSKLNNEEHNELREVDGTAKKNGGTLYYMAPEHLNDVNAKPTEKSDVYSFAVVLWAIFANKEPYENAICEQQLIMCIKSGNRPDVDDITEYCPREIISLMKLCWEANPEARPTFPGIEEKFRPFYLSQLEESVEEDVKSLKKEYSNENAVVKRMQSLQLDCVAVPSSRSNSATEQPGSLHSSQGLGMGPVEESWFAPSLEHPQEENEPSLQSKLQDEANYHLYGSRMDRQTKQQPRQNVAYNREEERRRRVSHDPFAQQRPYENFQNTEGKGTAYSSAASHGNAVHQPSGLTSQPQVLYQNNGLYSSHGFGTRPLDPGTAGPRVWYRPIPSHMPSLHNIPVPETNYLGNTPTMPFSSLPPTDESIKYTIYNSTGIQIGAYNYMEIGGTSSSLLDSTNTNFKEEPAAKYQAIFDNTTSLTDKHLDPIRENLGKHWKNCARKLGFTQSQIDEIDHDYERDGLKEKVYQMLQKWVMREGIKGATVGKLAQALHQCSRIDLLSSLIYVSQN
The test can be described thus: Inhibition of human recombinant RIPK1 at 500 nM related to control ULK1.

Test [5] deals with Homeodomain-interacting protein kinase 1 (Homo sapiens) (UniProt Q86Z02). The test can be described thus: Inhibition of human recombinant HIPK1 at 500 nM in presence of ATP by radiometric assay relative to control.
Sequence of Homeodomain-interacting protein kinase 1 (Homo sapiens) (Q86Z02 whole entry, looked up): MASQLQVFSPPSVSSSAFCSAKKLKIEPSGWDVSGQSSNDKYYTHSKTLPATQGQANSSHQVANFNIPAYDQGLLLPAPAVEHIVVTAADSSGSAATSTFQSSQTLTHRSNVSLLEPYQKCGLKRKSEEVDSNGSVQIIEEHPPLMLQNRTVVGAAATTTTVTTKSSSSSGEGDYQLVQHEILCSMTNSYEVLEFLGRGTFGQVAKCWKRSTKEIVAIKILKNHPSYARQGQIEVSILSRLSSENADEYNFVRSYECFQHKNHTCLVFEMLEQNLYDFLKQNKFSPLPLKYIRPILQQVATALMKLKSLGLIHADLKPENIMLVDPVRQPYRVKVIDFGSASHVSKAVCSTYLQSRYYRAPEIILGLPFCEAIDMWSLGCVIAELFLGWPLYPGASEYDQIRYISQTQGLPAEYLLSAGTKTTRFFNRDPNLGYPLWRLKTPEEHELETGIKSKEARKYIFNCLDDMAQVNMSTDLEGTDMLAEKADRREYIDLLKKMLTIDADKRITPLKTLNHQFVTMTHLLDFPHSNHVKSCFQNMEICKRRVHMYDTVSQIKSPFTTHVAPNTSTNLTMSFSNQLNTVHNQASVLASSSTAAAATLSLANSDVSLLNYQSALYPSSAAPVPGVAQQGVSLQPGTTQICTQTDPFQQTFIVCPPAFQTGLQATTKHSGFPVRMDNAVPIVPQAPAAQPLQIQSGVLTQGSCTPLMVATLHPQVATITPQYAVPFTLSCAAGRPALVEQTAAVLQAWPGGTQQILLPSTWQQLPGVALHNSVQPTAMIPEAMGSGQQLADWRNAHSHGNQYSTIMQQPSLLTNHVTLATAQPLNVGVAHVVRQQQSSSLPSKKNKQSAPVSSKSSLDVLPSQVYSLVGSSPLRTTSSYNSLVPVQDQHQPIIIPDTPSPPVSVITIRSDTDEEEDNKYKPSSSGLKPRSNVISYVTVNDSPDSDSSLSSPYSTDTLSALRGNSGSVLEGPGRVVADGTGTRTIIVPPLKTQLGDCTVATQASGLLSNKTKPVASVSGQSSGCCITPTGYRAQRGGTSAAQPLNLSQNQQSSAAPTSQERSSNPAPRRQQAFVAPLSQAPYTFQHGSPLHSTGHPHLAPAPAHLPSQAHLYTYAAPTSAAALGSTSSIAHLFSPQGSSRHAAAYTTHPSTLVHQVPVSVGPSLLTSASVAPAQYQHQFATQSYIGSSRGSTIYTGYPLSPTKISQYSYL
Test [6] concerns the target T2, Mitogen-activated protein kinase kinase kinase 2 (Homo sapiens) (UniProt Q9Y2U5).
T2 sequence (whole entry): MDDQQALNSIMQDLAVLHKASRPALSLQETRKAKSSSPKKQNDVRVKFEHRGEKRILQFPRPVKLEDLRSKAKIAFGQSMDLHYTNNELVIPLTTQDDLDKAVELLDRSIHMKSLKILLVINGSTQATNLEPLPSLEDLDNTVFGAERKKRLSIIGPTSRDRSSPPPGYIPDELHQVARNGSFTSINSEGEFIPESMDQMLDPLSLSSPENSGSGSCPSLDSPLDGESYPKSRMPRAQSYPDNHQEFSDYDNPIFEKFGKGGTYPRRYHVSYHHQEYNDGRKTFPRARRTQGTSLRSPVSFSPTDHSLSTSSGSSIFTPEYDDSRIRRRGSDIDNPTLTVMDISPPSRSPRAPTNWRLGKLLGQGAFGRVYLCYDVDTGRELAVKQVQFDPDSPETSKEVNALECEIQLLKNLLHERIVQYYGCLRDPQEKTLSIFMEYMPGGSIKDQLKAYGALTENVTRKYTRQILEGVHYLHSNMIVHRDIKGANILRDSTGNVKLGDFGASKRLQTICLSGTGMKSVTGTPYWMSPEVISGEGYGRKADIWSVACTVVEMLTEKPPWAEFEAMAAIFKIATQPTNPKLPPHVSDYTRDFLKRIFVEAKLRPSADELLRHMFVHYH
As to the kind of experiment: Inhibition of human recombinant MAP3K2 at 15 nM in presence of ATP by radiometric assay relative to control.

Test [7] has as its target T3, Serine/threonine-protein kinase ULK1 (Homo sapiens) (UniProt O75385).
T3 sequence (whole entry): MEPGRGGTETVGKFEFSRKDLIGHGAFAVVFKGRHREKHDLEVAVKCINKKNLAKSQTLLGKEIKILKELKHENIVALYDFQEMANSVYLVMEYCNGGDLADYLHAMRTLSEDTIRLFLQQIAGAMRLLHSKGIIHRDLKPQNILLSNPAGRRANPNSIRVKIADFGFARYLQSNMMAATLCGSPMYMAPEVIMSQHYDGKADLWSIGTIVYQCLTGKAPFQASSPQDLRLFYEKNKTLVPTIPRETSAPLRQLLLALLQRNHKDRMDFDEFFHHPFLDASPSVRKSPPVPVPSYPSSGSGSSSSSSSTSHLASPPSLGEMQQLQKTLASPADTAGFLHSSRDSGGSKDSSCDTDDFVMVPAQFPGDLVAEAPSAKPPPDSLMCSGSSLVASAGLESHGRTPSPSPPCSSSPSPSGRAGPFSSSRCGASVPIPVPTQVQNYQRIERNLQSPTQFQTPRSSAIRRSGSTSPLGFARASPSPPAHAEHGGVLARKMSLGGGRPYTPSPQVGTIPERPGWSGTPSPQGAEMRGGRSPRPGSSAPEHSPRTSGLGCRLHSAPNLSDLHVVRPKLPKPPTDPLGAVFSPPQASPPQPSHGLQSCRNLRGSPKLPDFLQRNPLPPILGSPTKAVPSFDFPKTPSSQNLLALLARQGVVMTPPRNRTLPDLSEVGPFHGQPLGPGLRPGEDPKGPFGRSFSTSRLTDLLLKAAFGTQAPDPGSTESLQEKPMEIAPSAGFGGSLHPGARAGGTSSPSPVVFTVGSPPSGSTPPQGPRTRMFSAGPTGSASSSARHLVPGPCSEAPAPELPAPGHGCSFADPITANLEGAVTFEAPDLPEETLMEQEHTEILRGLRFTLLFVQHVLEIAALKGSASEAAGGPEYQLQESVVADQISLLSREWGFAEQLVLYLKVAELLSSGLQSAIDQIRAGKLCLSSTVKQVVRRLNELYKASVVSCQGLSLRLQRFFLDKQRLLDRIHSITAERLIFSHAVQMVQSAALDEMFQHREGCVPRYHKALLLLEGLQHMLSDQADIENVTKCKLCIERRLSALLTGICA
As to the kind of experiment: Inhibition of human recombinant ULK1 at 15 nM in presence of ATP by radiometric assay relative to control.

Sequence of Aurora kinase B (Homo sapiens) (Q96GD4 whole entry): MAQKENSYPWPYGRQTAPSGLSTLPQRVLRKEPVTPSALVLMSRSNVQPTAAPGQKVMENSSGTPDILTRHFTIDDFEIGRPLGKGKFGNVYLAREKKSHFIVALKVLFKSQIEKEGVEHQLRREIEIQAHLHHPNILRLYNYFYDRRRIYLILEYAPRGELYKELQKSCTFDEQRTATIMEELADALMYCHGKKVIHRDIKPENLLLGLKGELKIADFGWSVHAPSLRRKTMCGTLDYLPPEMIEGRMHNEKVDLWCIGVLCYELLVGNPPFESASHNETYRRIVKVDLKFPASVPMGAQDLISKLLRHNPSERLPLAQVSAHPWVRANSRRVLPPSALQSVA

The term inhibition denotes the share of the control response that was lost under treatment. `O=C(N[C@@H](C1CC1)C(F)(F)F)c1cc(-c2cnn3cc(-c4ccc(F)cc4)cnc23)cs1`: the inhibition in test [1] is 49%. Besides, the fold change (FC) in test [2] and in test [3] was 0 each time.

Regarding `CNC(=O)c1ccccc1Oc1nc(Nc2cc(OC)c(OC)c(OC)c2)ncc1Br`, in test [4], the fold change (FC) amounted to 0.09. The inhibition in test [5] came to 3%.

As for `CC(C)[C@H](NC(=O)c1cc(-c2cnn3cc(-c4ccc(OCCN5CCCCC5)cc4)cnc23)cs1)C(F)(F)F`, the figures for the inhibition in test [6] and in test [7] were 3% and 88%, respectively.
